In ChEMBL document CHEMBL5252656, “Cyclic Peptidic Furin Inhibitors Developed by Combinatorial Chemistry” (ACS Med Chem Lett, 2023):
Calls of active or inactive are those of the source. The rule behind the calls is not given here. Bridge positions count the residues as written; N and C are the ends. Peptide text beside a SMILES is read from it.

Key:
Furin (Homo sapiens) [1] = molecular target: Furin (Homo sapiens) (UniProt P09958); test: Inhibition of human furin in human PANC-1 cells assessed as release of fluorescent AMC using Pyr-Arg-Thr-Arg-AMC as substrate preincubated for 30 mins followed by substrate addition by plate reader analysis; format: cell-based; set-up: concentration or dose not given beside the values
Chain of Furin (Homo sapiens) (P09958 whole entry): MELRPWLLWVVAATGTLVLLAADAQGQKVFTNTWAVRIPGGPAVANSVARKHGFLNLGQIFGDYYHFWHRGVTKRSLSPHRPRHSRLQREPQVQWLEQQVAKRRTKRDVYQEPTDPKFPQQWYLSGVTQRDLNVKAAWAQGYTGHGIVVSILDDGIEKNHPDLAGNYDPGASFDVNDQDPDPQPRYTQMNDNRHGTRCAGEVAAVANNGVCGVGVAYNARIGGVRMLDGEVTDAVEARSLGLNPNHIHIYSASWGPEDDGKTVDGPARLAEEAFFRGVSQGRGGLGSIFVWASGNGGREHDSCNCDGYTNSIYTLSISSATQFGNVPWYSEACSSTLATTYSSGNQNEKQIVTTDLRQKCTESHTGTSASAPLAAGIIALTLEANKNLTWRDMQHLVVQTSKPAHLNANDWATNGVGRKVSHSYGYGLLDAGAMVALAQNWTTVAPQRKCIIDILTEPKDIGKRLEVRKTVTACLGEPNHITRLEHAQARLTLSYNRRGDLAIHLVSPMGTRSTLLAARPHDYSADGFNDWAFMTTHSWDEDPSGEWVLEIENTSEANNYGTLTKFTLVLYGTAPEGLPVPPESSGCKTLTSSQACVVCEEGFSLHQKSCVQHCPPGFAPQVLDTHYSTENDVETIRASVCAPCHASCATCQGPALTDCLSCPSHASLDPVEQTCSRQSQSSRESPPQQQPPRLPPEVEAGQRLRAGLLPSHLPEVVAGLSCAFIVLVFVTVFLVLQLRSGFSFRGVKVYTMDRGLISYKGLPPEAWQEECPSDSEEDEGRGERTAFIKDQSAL
In short: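 PANC-1 lysate (DMEM/10% FBS culture, protease-inhibitor cocktail extraction) was diluted 10-fold in 100 mM HEPES, 1 mM CaCl2, pH 7.5, then warmed 15 min at 37 °C. Peptide (100 μM final) was added for 30 min at 37 °C, then Pyr-RTR-AMC substrate (100 μM final). AMC release was monitored over time; % inhibition relative to no-inhibitor control.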

Furin (Homo sapiens) [2] = molecular target: Furin (Homo sapiens) (UniProt P09958); test: Inhibition of human furin in human PANC-1 cells assessed as release of fluorescent AMC using Pyr-Arg-Thr-Arg-AMC as substrate preincubated for 10 mins in presence of SFTI-1 then incubation with ligand for 30 mins followed by substrate addition by plate reader analysis; format: cell-based; settings: time 40.0 min
In short: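 PANC-1 cells grown in DMEM with 10% FBS and 1% P/S at 37 °C, 5% CO2. Cell lysate was prepared in protease inhibitor cocktail and diluted 10-fold in pH 7.5 HEPES/CaCl2 buffer. It was given SFTI-1 (100 μM final) for 10 min at 37 °C, then peptide (100 μM final) for 30 min, then Pyr-RTR-AMC (100 μM final). AMC release was followed; % inhibition vs no-inhibitor control.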

[3] = molecular target: T1, Transmembrane protease serine 6 (Homo sapiens) (UniProt Q8IU80); test: Inhibition of recombinant human matriptase 2 using Boc-Gln-Ala-Arg-AMC as substrate at 3.85 to 385 nM preincubated for 30 mins followed by substrate addition and measured for 40 mins by microplate reader method; settings: dose 3.85-385 nM, time 70.0 min
T1 sequence (whole entry): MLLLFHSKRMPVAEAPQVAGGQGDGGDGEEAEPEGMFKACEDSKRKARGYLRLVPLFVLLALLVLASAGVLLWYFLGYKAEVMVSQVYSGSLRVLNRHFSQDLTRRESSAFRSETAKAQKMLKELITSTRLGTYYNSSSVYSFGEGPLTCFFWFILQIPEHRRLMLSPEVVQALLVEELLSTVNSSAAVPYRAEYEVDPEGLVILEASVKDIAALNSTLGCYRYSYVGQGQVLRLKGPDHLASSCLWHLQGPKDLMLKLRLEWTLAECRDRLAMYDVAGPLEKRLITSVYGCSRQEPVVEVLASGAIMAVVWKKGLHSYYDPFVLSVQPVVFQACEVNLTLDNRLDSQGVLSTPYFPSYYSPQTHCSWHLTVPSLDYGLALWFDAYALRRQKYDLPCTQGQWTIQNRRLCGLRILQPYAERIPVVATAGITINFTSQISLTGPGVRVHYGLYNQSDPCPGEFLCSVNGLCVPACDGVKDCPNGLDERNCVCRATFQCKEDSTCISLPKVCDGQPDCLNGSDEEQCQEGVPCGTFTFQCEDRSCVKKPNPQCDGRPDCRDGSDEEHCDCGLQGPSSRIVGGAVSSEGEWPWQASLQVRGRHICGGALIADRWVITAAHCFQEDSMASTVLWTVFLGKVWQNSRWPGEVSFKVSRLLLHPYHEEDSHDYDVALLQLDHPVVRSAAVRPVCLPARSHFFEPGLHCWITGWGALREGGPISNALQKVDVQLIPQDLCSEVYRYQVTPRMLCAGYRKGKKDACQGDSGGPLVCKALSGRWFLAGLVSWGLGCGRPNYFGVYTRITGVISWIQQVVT
In short: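 Recombinant human matriptase-2 (1.51 U/mL) in 50 mM Tris-Cl pH 8.3, 150 mM NaCl, 0.01% Triton X-100 was preincubated with compound 30 min at 37 °C. Boc-QAR-AMC (5 μM final) was then added; fluorescence (ex 380/em 450 nm) read ≥40 min. % inhibition vs no-inhibitor control.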

[4] = Stability in human serum assessed as parent compound remaining at 1.54 mM and measured after 24 hrs by RP-HPLC analysis; format: ADME, cell-free
In short: (§1)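 Peptide stock (1.54 mM) was diluted 10-fold into human serum and held at 37 °C. Samples were taken at 0, 1, 2, 3, 5 and 24 h, precipitated with equal volume acetonitrile and centrifuged 10 min. Supernatant was analysed by RP-HPLC (C18, 10–90% B over 40 min) and MALDI-TOF MS.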

[5] = Stability in human serum assessed as parent compound remaining at 1.54 mM and measured after 24 hrs by MALDI-MS analysis; format: ADME, cell-free; in short: as §1
Furin (Homo sapiens) [6] = molecular target: Furin (Homo sapiens) (UniProt P09958); test: Inhibition of recombinant human furin using Pyr-Arg-Thr-Lys-Arg-AMC as substrate at 2.4 nM preincubated for 30 mins followed by substrate addition and measured for 40 mins by microplate reader method; settings: time 70.0 min
Furin (Homo sapiens) [7] = molecular target: Furin (Homo sapiens) (UniProt P09958); test: Inhibition of recombinant human furin using Pyr-Arg-Thr-Lys-Arg-AMC as substrate at 24 nM preincubated for 30 mins followed by substrate addition and measured for 40 mins by microplate reader method; settings: time 70.0 min
Furin (Homo sapiens) [8] = molecular target: Furin (Homo sapiens) (UniProt P09958); test: Inhibition of recombinant human furin using Pyr-Arg-Thr-Lys-Arg-AMC as substrate at 77 nM preincubated for 30 mins followed by substrate addition and measured for 40 mins by microplate reader method; settings: time 70.0 min

Row | SMILES | inhibition (Furin (Homo sapiens) [1]) [%] | inhibition (Furin (Homo sapiens) [2]) [%] | inhibition [3] | Stability [4] | Stability [5] | inhibition (Furin (Homo sapiens) [6]) [%] | inhibition (Furin (Homo sapiens) [7]) [%] | inhibition (Furin (Homo sapiens) [8]) [%]
1 | CC[C@H](C)[C@@H]1NC(=O)[C@@H]2CCCN2C(=O)[C@@H]2CCCN2C(=O)[C@H]([C@@H](C)CC)NC(=O)[C@H](CO)NC(=O)[C@H](CCCCN)NC(=O)[C@H]([C@H](C)O)NC(=O)[C@@H]2CSSC[C@H](NC1=O)C(=O)N[C@@H](Cc1ccccc1)C(=O)N1CCC[C@H]1C(=O)N[C@H](C(=O)O)CC(=O)NC(=N)NCCC[C@@H](C(N)=O)C(=O)N2 | 98.4 |  |  |  |  |  |  | 
2 | CC[C@H](C)[C@@H]1NC(=O)[C@@H]2CCCN2C(=O)[C@@H]2CCCN2C(=O)[C@H]([C@@H](C)CC)NC(=O)[C@H](CO)NC(=O)[C@H](CCCCN)NC(=O)[C@H](CCCCN)NC(=O)[C@@H](NC(=O)[C@H](CCCNC(=N)N)NC(=O)[C@@H](N)CCCCN)CSSC[C@@H](C(=O)N[C@@H](Cc2ccccc2)C(N)=O)NC1=O (H-KRCKKSIPPICF-NH2; disulfide 3-11) | 50.4 | 34.7 | inactive | Stable | Stable |  |  | 
3 | CC[C@H](C)[C@@H]1NC(=O)[C@@H]2CCCN2C(=O)[C@@H]2CCCN2C(=O)[C@H]([C@@H](C)CC)NC(=O)[C@H](CO)NC(=O)[C@H](CCCCN)NC(=O)[C@H](CCCCN)NC(=O)[C@@H](NC(=O)[C@H](CCCNC(=N)N)NC(=O)[C@H](CCCNC(=N)N)NC(=O)[C@@H](N)CCCCN)CSSC[C@@H](C(=O)N[C@@H](Cc2ccccc2)C(N)=O)NC1=O (H-KRRCKKSIPPICF-NH2; disulfide 4-12) |  |  |  |  |  | 66.5 | 3.98 | 0.1
4 | CC[C@H](C)[C@@H]1NC(=O)[C@@H]2CCCN2C(=O)[C@@H]2CCCN2C(=O)[C@H]([C@@H](C)CC)NC(=O)[C@H](CO)NC(=O)[C@H](CCCCN)NC(=O)[C@H](CCCCN)NC(=O)[C@@H](NC(=O)[C@H](CCCNC(=N)N)NC(=O)[C@@H](N)CCCNC(=N)N)CSSC[C@@H](C(=O)N[C@@H](Cc2ccccc2)C(N)=O)NC1=O (H-RRCKKSIPPICF-NH2; disulfide 3-11) |  |  |  |  |  | 63 | 6.02 | 0.2
5 | CC[C@H](C)[C@@H]1NC(=O)[C@@H]2CCCN2C(=O)[C@@H]2CCCN2C(=O)[C@H]([C@@H](C)CC)NC(=O)[C@H](CO)NC(=O)[C@H](CCCCN)NC(=O)[C@H](CCCCN)NC(=O)[C@@H](NC(=O)[C@H](CCCNC(=N)N)NC(=O)[C@H](CCCNC(=N)N)NC(=O)[C@@H](N)CCCNC(=N)N)CSSC[C@@H](C(=O)N[C@@H](Cc2ccccc2)C(N)=O)NC1=O (H-RRRCKKSIPPICF-NH2; disulfide 4-12) | 68.3 | 46.6 | inactive | Stable | Stable | 43.7 |  | 
6 | CC[C@H](C)[C@@H]1NC(=O)[C@@H]2CCCN2C(=O)[C@@H]2CCCN2C(=O)[C@H]([C@@H](C)CC)NC(=O)[C@H](CO)NC(=O)[C@H](CCCCN)NC(=O)[C@H](CCCCN)NC(=O)[C@@H]2CSSC[C@H](NC1=O)C(=O)N[C@@H](Cc1ccccc1)C(=O)N[C@@H](CCCNC(=N)N)C(=O)N[C@@H](CCCNC(=N)N)C(=O)N2 (cyclo(CFRRCKKSIPPI); disulfide 1-5) |  |  |  |  |  | 97.2 | 46.1 | 3.72
7 | CC[C@H](C)[C@@H]1NC(=O)[C@@H]2CCCN2C(=O)[C@@H]2CCCN2C(=O)[C@H]([C@@H](C)CC)NC(=O)[C@H](CO)NC(=O)[C@H](CCCCN)NC(=O)[C@H](CCCCN)NC(=O)[C@@H]2CSSC[C@H](NC1=O)C(=O)N[C@@H](Cc1ccccc1)C(=O)N[C@@H](CCCCN)C(=O)N[C@@H](CCCNC(=N)N)C(=O)N[C@@H](CCCNC(=N)N)C(=O)N2 (cyclo(KRRCKKSIPPICF); disulfide 4-12) | 64.8 | 45.9 | inactive |  |  | 40.2 |  | 
8 | CC[C@H](C)[C@@H]1NC(=O)[C@@H]2CCCN2C(=O)[C@@H]2CCCN2C(=O)[C@H]([C@@H](C)CC)NC(=O)[C@H](CO)NC(=O)[C@H](CCCCN)NC(=O)[C@H](CCCCN)NC(=O)[C@@H]2CSSC[C@H](NC1=O)C(=O)N[C@@H](Cc1ccccc1)C(=O)N[C@@H](CCCNC(=N)N)C(=O)N[C@@H](CCCNC(=N)N)C(=O)N[C@@H](CCCNC(=N)N)C(=O)N2 (cyclo(RRRCKKSIPPICF); disulfide 4-12) | 58.8 | 45.2 | inactive |  |  | 34.7 |  | 
